Data as given in ChEMBL document CHEMBL5608233, “Fluorescent Peptides Sequester Redox Copper to Mitigate Oxidative Stress, Amyloid Toxicity, and Neuroinflammation” (ACS Med Chem Lett, 2024).
The source made the active and inactive calls. The calls are words filed in the database; no cut-off is given here. Residues, ends and D or L forms follow the SMILES beside them. *: point of attachment. X1 = CN(C)c1ccc2c3c(cccc13)C(=O)N(CCN*)C2=O

Key:
[1] = target: Amyloid-beta precursor protein (Homo sapiens) (UniProt P05067); experiment: Inhibition of Amyloid beta 42 (unknown origin) aggregation extracted from Escherichia coli BL21 assessed as decrease in Cu2+ induced amyloid beta fibril formation incubated for 48 hrs in presence of Cu2+ by atomic force microscopy
[2] = target: Amyloid-beta precursor protein (Homo sapiens) (UniProt P05067); experiment: Inhibition of Amyloid beta 42 (unknown origin) aggregation extracted from Escherichia coli BL21 assessed as decrease in amyloid beta fibril formation incubated for 48 hrs by atomic force microscopy
[3] = Metal chelating activity assessed as compound-Cu2+ complex formation by measuring decrease in fluorescence intensity at 25 uM in presence of CuCl2 by UV-Visible fluorescence spectroscopic analysis
[4] = Antioxidant activity assessed as inhibition of Cu2+ induced ROS production by measuring decrease in fluorescence intensity in presence of Cu2+ and ascorbate at 10 uM measured after 10 mins by absorption spectroscopic analysis; type: functional
In short: (§1)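 Ascorbate added first. After 10 min, redox cycling triggered with Cu2+ alone or peptide–Cu2+ premixed in HEPES (50 mM, pH 7.4). Ascorbate consumption followed by absorbance at 265 nm over time.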

N9 = experiment: Antiinflammatory activity in LPS-induced mouse N9 cells assessed as reduction in ROS production at 10 uM incubated for 24 hrs by DCFDA staining based analysis; type: functional, cell-based
In short: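 N9 cells treated with LPS (1 μg/mL, 24 h) with or without peptide (10 μM, or a concentration series). ROS read with DCFDA fluorescence. n = 3, one-way ANOVA.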

[5] = Cytotoxicity against human SH-SY5Y cells assessed as cell viability at 100 uM incubated for 24 hrs by MTT assay relative to control; type: toxicity, cell-based; conditions: read-out: Activity
In short: (§2)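 SH-SY5Y cells exposed to peptide (10–100 μM) for 24 h. Viability by MTT.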

[6] = Cytotoxicity against mouse N9 cells at upto 50 uM incubated for 24 hrs by MTT assay; type: toxicity, cell-based; conditions: n9, 24 h
In short: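 N9 microglia given a concentration series of peptide. Viability assessed.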

Homo sapiens [7] = species on record: Homo sapiens; experiment: Binding affinity to Amyloid beta 16 (unknown origin) extracted from Escherichia coli BL21 assessed as maximal quenching in presence of Cu2+ by fluorescence quenching analysis
SH-SY5Y [8] = experiment: Neuroprotective activity against amyloid beta 42 induced toxicity in human SH-SY5Y cells assessed as increase in cell viability at 10 uM incubated for 24 hrs by MTT assay (reference value: 55 %); type: functional
In short: (§3)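 SH-SY5Y cells incubated 24 h with Aβ42 fibrils (10 μM) and peptide (10 μM), in the absence or presence of Cu2+ (10 μM). Viability by MTT.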

[9] = Antioxidant activity assessed as inhibition of Cu2+ induced ROS production by measuring decrease in fluorescence intensity in presence of stoichiometric ratio of 1:2 of Cu2+ and ascorbate at 10 uM measured after 10 mins by absorption spectroscopic analysis; type: functional
[10] = Antioxidant activity assessed as inhibition of Cu2+ induced ROS production by measuring decrease in fluorescence intensity in presence of ascorbate and H2O2 at 10 uM measured after 20 mins by absorption spectroscopic analysis; type: functional
[11] = Metal chelating activity assessed as compound-Al3+ complex formation by measuring decrease in fluorescence intensity at 25 uM in presence of AlCl3 by UV-Visible fluorescence spectroscopic analysis
[12] = Metal chelating activity assessed as compound-Cu2+ complex formation measured after 2 mins in presence of CuCl2 by UV-Visible fluorescence spectroscopic analysis
Homo sapiens [13] = species on record: Homo sapiens; experiment: Binding affinity to Amyloid beta 16 (unknown origin) extracted from Escherichia coli BL21 assessed as increase in absorbance band by circular dichroism spectroscopic analysis
[14] = Antioxidant activity assessed as inhibition of Cu2+ induced ROS production by measuring decrease in fluorescence intensity in presence of stoichiometric ratio of 1:1 of Cu2+ and ascorbate at 10 uM measured after 10 mins by absorption spectroscopic analysis; type: functional
SH-SY5Y [15] = experiment: Neuroprotective activity against amyloid beta 42 and Cu2+ induced toxicity in human SH-SY5Y cells assessed as increase in cell viability at 10 uM incubated for 24 hrs by MTT assay (reference value: 48 %); type: functional; in short: as §3
[16] = Metal chelating activity assessed as compound-Fe3+ complex formation by measuring decrease in fluorescence intensity at 25 uM in presence of FeCl3 by UV-Visible fluorescence spectroscopic analysis
[17] = Antiinflammatory activity in LPS-induced mouse N9 cells assessed as reduction in nitrite production at 10 uM incubated for 24 hrs by griess assay relative to control; type: functional; set-up: scale not given: the % may be the effect or the level left
In short: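 LPS (1 μg/mL)-stimulated N9 microglia treated with peptide at 10 μM. Nitric oxide quantified as nitrite in the medium by Griess assay. Nitrite in LPS-only cells set as 100%. n = 3, one-way ANOVA.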

SH-SY5Y [18] = experiment: Cytotoxicity against human SH-SY5Y cells at 100 uM incubated for 24 hrs by MTT assay; type: toxicity, cell-based; in short: as §2
[19] = Metal chelating activity assessed as compound-Cu2+ complex formation at 50 uM in presence of CuCl2 by UV-Visible fluorescence spectroscopic analysis
In short: (§4)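 Peptide solution at 50 μM mixed 1:1 with Cu2+, Zn2+, Fe3+ or Al3+. NMI emission recorded at λex 450 nm, λem 550 nm, and drop in fluorescence used to indicate complexation. Separate titration with Cu2+ (0–100 μM) into 50 μM peptide used to assess stoichiometry.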

[20] = Metal chelating activity assessed as compound-Fe3+ complex formation by measuring decrease in fluorescence intensity at 50 uM in presence of FeCl3 by UV-Visible fluorescence spectroscopic analysis; in short: as §4
Homo sapiens [21] = species on record: Homo sapiens; experiment: Binding affinity to Amyloid beta 16 (unknown origin) extracted from Escherichia coli BL21 by measuring quenching effect incubated for 15 mins in presence of Cu2+ by fluorescence quenching analysis
[22] = Metal chelating activity assessed as compound-Zn2+ complex formation by measuring decrease in fluorescence intensity at 50 uM in presence of ZnCl2 by UV-Visible fluorescence spectroscopic analysis; in short: as §4
[23] = Metal chelating activity assessed as compound-Al3+ complex formation by measuring decrease in fluorescence intensity at 50 uM in presence of AlCl3 by UV-Visible fluorescence spectroscopic analysis; in short: as §4
[24] = target: Amyloid-beta precursor protein (Homo sapiens) (UniProt P05067); experiment: Inhibition of Amyloid beta 42 (unknown origin) extracted from Escherichia coli BL21 induced ROS production assessed as decrease in fluorescence intensity at 10 uM incubated for 20 mins in presence of Cu2+ and ascorbate by absorption spectroscopic analysis
[25] = Metal chelating activity assessed as compound-Cu2+ complex formation by measuring quenching effect measured after 20 mins in presence of CuCl2 by fluorescence quenching analysis
[26] = Antioxidant activity assessed as inhibition of Cu2+ induced ROS production by measuring decrease in fluorescence intensity in presence of Cu2+ and ascorbate at 10 uM by absorption spectroscopic analysis; type: functional; in short: as §1

Sequence of Amyloid-beta precursor protein (Homo sapiens) (P05067 whole entry): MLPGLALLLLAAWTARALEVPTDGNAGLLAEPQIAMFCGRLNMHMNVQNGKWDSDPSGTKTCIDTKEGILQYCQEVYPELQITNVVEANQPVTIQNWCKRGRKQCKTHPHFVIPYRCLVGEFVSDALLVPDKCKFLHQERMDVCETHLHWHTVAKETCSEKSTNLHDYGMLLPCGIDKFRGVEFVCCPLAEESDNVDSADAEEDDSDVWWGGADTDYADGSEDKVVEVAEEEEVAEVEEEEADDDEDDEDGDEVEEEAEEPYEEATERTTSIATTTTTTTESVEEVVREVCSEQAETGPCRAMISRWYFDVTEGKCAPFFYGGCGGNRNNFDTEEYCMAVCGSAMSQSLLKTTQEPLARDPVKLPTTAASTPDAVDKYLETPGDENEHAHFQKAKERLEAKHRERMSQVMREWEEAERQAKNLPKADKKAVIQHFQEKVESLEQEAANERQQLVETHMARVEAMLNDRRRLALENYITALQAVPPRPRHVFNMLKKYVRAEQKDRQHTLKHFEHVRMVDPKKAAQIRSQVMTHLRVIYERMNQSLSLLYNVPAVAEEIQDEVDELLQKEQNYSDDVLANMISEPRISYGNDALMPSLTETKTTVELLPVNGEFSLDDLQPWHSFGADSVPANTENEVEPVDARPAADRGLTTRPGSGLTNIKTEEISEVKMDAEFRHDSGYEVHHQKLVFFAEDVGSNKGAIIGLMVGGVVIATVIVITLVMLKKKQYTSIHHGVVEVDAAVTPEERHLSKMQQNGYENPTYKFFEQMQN

Row | SMILES | inhibition [1] | inhibition [2] | Activity [12] | Activity (Homo sapiens [13]) | Activity [19] | Activity [20] | Activity [23] | Activity [4] | Activity (N9) | viability at 24 h, 100 µM [5] | Activity [6] | Activity (SH-SY5Y [8]) | Activity [10] | Activity (SH-SY5Y [15]) | Activity [17] | Activity (SH-SY5Y [18]) | also measured
1 | CN(C)c1ccc2c3c(cccc13)C(=O)N(CCNC(=O)[C@H](CCC(N)=O)NC(=O)[C@H](CCCCN)NC(=O)[C@H](Cc1c[nH]cn1)NC(=O)CNC(=O)CN)C2=O (H-GGHKQ-X1) | inactive | inactive | Active | inactive | – | – | – | Active | Active | > 90% | Non-Toxic | ~80% | inactive | 85% | 70% | Non-Toxic | Activity [3]: Active; Activity (Homo sapiens [7]): 65%; Activity [9]: inactive; Activity [11]: inactive; Activity [14]: inactive; Activity [16]: inactive
2 | CN(C)c1ccc2c3c(cccc13)C(=O)N(CCNC(=O)[C@H](CCC(N)=O)NC(=O)[C@H](CCCCN)NC(=O)[C@H](Cc1c[nH]cn1)NC(=O)[C@@H](Cc1c[nH]cn1)NC(=O)CN)C2=O | Active | Active | Active | Active | Active | inactive | inactive | Active | Active | > 90% | Non-Toxic | ~80% | – | 92% | 56% | Non-Toxic | Activity (Homo sapiens [21]): Active; Activity [22]: inactive
3 | NCCCC[C@H](NC(=O)[C@H](Cc1cnc[nH]1)NC(=O)CN)C(=O)O (H-Gly-His-Lys-OH) | inactive | inactive | – | – | – | – | – | – | – | – | – | – | – | – | – | – | –
4 | CN(C)c1ccc2c3c(cccc13)C(=O)N(CCNC(=O)[C@H](CCC(N)=O)NC(=O)[C@H](CCCCN)NC(=O)[C@H](Cc1c[nH]cn1)NC(=O)CN)C2=O (H-GHKQ-X1) | Active | Active | – | – | – | – | – | – | – | – | – | – | – | – | – | – | inhibition [24]: Active

Second part, led by results:

Row | inhibition [1] | inhibition [2] | Activity [12] | Activity (Homo sapiens [13]) | Activity [19] | Activity [20] | Activity [23] | SMILES | Activity [4] | Activity (N9) | viability at 24 h, 100 µM [5] | Activity [6] | Activity (SH-SY5Y [8]) | Activity [10] | Activity (SH-SY5Y [15]) | Activity [17] | Activity (SH-SY5Y [18]) | also measured
5 | inactive | Active | – | – | – | – | – | CN(C)c1ccc2c3c(cccc13)C(=O)N(CCNC(=O)[C@@H](N)CCC(N)=O)C2=O | – | – | – | – | – | – | – | – | – | –
6 | Active | Active | Active | Active | Active | inactive | inactive | CN(C)c1ccc2c3c(cccc13)C(=O)N(CCNC(=O)[C@H](CCC(N)=O)NC(=O)[C@H](CCCCN)NC(=O)[C@@H](N)Cc1c[nH]cn1)C2=O | – | Active | > 90% | Non-Toxic | ~80% | Active | 82% | 85% | Non-Toxic | Activity [25]: Active; Activity [26]: Active
